In ChEMBL document CHEMBL1148778, “Synthesis and characterization of nonsteroidal glucocorticoid receptor modulators for multiple myeloma” (J Med Chem, 2007) one finds Ki, Activity and Efficacy data, which are given here for three compounds.

Molecules are shown by their SMILES.

Test [1] deals with T1, Mineralocorticoid receptor (Homo sapiens, UniProt P08235).
T1 sequence (P08235 whole entry): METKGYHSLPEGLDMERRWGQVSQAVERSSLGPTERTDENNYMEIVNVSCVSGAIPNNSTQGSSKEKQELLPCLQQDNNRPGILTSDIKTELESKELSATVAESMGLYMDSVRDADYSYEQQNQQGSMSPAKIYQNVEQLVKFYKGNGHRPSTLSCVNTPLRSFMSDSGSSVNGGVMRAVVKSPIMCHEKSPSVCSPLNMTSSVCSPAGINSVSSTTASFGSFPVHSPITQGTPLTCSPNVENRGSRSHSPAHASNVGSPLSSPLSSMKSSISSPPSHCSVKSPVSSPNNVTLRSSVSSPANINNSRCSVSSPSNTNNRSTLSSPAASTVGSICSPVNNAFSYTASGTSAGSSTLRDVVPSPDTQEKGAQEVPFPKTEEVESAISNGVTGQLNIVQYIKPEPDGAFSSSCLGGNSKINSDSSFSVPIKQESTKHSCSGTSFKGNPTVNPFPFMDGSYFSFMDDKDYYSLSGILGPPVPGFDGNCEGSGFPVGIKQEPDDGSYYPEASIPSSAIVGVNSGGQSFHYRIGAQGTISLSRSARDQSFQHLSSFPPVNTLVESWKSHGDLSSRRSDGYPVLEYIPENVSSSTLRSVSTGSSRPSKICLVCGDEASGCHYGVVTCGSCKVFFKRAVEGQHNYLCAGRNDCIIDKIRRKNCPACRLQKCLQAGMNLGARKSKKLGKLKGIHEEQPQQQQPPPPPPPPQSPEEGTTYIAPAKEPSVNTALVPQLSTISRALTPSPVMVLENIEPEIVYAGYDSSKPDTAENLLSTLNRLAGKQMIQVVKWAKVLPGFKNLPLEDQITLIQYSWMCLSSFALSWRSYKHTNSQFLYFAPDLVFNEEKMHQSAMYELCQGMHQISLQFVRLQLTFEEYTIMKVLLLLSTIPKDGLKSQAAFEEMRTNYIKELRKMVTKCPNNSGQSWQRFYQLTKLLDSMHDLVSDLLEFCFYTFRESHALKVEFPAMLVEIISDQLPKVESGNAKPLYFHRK
Description: Binding affinity to MR. An outline of the steps:
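Competitive binding assays on PR and MR. Values are means of at least three separate experiments, each with triplicate determinations, ± SEM. A value without SEM comes from a single determination.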

Test [2] has as its target T2, Mineralocorticoid receptor (Homo sapiens) (UniProt P08235).
T2 sequence (whole entry): T1 sequence (P08235 whole entry)
Description: Agonist activity at mineralocorticoid receptor by MR activation assay. Type of test: functional.

Test [3] concerns the target T2, Mineralocorticoid receptor (Homo sapiens). Description: Antagonist activity at mineralocorticoid receptor by MR activation assay. Type of test: functional. On the set-up: scale not given: the % may be the effect or the level left.
The subject of test [4] is RPMI-8226. The test can be described thus: Inhibition of tumor growth in human RPMI8226 cells xenografted nude mouse at 30 mg/kg, po after 4 weeks relative to Dexamethasone. Type of test: functional. For orientation: Xenograft models place foreign cells or tissue in a host animal.
The subject of test [5] is RPMI-8226. The test can be described thus: Inhibition of tumor growth in human RPMI8226 cells xenografted nude mouse at 3 mg/kg, po after 4 weeks relative to Dexamethasone. It is filed as functional.
Test [6] relates to RPMI-8226. Description: Inhibition of tumor growth in human RPMI8226 cells xenografted nude mouse at 100 mg/kg, po after 4 weeks relative to Dexamethasone. Type of test: functional.
Test [7] relates to RPMI-8226. The test can be described thus: Inhibition of tumor growth in human RPMI8226 cells xenografted nude mouse at 10 mg/kg, po after 4 weeks relative to Dexamethasone. It is filed as functional.

By Ki is commonly meant a dissociation constant, usually derived from enzyme kinetics or from competition with a known ligand. In the case of `COCc1ccsc1/C=C1\Oc2ccc(O)c(OC)c2-c2ccc3c(c21)C(C)=CC(C)(C)N3`, affinity in test [1] was put at a Ki of 0.01 µM. The figures for the Activity in test [2] and in test [3] were 25% and 55%, respectively.

On to `COc1c(O)ccc2c1-c1ccc3c(c1/C(=C/c1sccc1CO)O2)C(C)=CC(C)(C)N3`, for which, in test [1], the affinity, expressed as Ki, was 0.98 µM. In addition, the Efficacy is recorded as 80% in the test with RPMI-8226 [4], 29% with RPMI-8226 [5] and 97% with RPMI-8226 [6].

In test [1], `CO/N=C(\C)c1ccsc1/C=C1\Oc2ccc(O)c(OC)c2-c2ccc3c(c21)C(C)=CC(C)(C)N3` returned a Ki of 0.048 µM. Besides, the Efficacy was 82% in the test on RPMI-8226 [4], 95% with RPMI-8226 [6] and 78% in the test with RPMI-8226 [7].
